Test results taken from ChEMBL document CHEMBL4627365, “Dithiocarbamate prodrugs activated by prostate specific antigen to target prostate cancer” (Bioorg Med Chem Lett, 2020).
pIC50: −log10 of the molar value. Blank lines part the entries; values can stand above or below the compound they belong to. Residues, ends and D or L forms follow the SMILES beside them. *: point of attachment. X1 = CCN(CC)C(=S)SCc1ccc(N*)cc1

Key:
[1] = molecular target: T1, Prostate-specific antigen (Homo sapiens, UniProt P07288); assay: Prodrug activation assessed as PSA-mediated (unknown origin) compound cleavage measured up to 8 hrs by HPLC analysis
T1 sequence (P07288 whole entry): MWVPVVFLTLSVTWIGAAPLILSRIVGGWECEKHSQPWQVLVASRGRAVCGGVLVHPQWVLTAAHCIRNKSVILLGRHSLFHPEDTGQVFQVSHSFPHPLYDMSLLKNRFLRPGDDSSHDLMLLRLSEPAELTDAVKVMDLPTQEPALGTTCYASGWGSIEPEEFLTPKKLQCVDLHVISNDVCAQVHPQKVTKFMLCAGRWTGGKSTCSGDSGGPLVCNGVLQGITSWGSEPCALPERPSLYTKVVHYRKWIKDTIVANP
Summary of the method: (§1)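 Prodrug incubated with 20 μg/mL PSA enzyme; samples taken at 5 min, 1 h, 2 h, 4 h, 8 h, 24 h and 48 h. Monitored by HPLC at 254 nm as percent prodrug remaining. Cleavage product identity confirmed by mass spectrometry.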

[2] = molecular target: T1, Prostate-specific antigen; assay: Prodrug activation assessed as PSA-mediated (unknown origin) 4-((R)-2-((R)-2-amino-3-hydroxypropanamido)-4-methylpentanamido)benzyl diethyl-carbamodithioate metabolite formation by HPLC analysis; type: ADME; summary of the method: as §1
[3] = molecular target: T1, Prostate-specific antigen; assay: Prodrug activation assessed as PSA-mediated (unknown origin) diethyldithiocarbamate formation in presence of leucine aminopeptidase by LC-MS analysis; type: ADME
[4] = molecular target: T1, Prostate-specific antigen; assay: Prodrug activation assessed as PSA-mediated (unknown origin) Cu(diethyldithiocarbamate)2 complex formation in presence of leucine aminopeptidase and CuSO4 after 14.5 mins by LC-MS analysis; type: ADME
[5] = molecular target: T1, Prostate-specific antigen; assay: Prodrug activation in human LNCAP cell lysates assessed as PSA-mediated peptide cleavage measured up to 4 hrs by HPLC analysis; type: subcellular, Lysate
Summary of the method: (§2)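 Prodrug incubated with LNCaP or PC3 cell lysate. Cleavage followed over time by HPLC, with caffeine as reference, for up to 48 h.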

[6] = Prodrug activation in human PC3 cell lysate assessed as peptide cleavage measured up to 4 hrs by HPLC analysis; type: subcellular; conditions: pc-3, 4 h; summary of the method: as §2
[7] = molecular target: T1, Prostate-specific antigen; assay: Prodrug activation assessed as PSA-mediated (unknown origin) [4-[[(2S)-2-[[(2R)-2-amino-3-hydroxy-propanoyl]amino]-4-methyl-pentanoyl]amino]phenyl]methyl N,N-diethylcarbamodithioate metabolite formation in presence of CuSO4 by LC-MS analysis; type: ADME
Summary of the method: (§3)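 Prodrug was incubated with 20 μg/mL PSA enzyme and sampled from 5 min to 48 h. Samples were analysed by HPLC at 254 nm, and products were assigned by mass spectrometry (m/z).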

[8] = molecular target: T1, Prostate-specific antigen; assay: Prodrug activation assessed as PSA-mediated (unknown origin) Cu(diethyldithiocarbamate)2 complex formation in presence of CuSO4 by LC-MS analysis; type: ADME; summary of the method: as §3
[9] = molecular target: T1, Prostate-specific antigen; assay: Prodrug activation assessed as PSA-mediated (unknown origin) Leu-PAB-DT metabolite formation measured up to 48 hrs by HPLC analysis; type: ADME; summary of the method: as §1
[10] = molecular target: T2, Prostate-specific antigen (PSA) (Homo sapiens, UniProt P07288); assay: Stability assessed as PSA-mediated (unknown origin) compound cleavage by measuring parent compound remaining after 48 hrs by HPLC analysis; type: ADME; conditions: prostate-specific antigen (PSA) enzyme, read-out: Stability; summary of the method: as §1
T2 sequence (P07288 whole entry): T1 sequence (P07288 whole entry)

[11] = Prodrug activation in human PC3 cell lysate assessed as peptide cleavage measured up to 48 hrs by HPLC analysis; type: subcellular; conditions: pc-3, 48 h; summary of the method: as §2
[12] = system: Prostatic carcinoma cell; assay: Antiproliferative activity against human prostate cancer cells assessed as reduction in cell viability after 24 hrs by resazurin dye based assay; type: functional
Summary of the method: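 LNCaP (PSA-expressing) and PC3 (PSA-non-expressing) cells were co-treated with prodrug plus 1 μM CuSO4. Proliferation was read by resazurin assay at 24 h, and IC50 was derived.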

[13] = Cytotoxicity against human prostate epithelial cells assessed as reduction in cell viability after 24 hrs by resazurin dye based assay

SMILES: CCN(CC)C(=S)SCc1ccc(NC(=O)[C@H](CC(C)C)NC(=O)[C@H](CCC(N)=O)NC(=O)[C@H](CC(C)C)NC(=O)[C@H](CCCCN)NC(=O)[C@H](CO)NC(=O)[C@H](CO)NC(=O)[C@H](Cc2c[nH]cn2)NC(C)=O)cc1 (Ac-HSSKLQL-X1)
Drug metabolism [1]: 100%
Drug metabolism [2]: Metabolite_Detected
Drug metabolism [3]: Metabolite_Notdetected
Drug metabolism [4]: Metabolite_Detected
Drug metabolism [5]: 100%
Drug metabolism [6]: > 50%

Drug metabolism [7]: Metabolite_Detected
Drug metabolism [8]: Metabolite_Notdetected
SMILES: CCN(CC)C(=S)SCc1ccc(NC(=O)[C@H](CC(C)C)NC(=O)[C@H](CO)NC(=O)[C@H](Cc2ccc(O)cc2)NC(=O)[C@H](Cc2ccc(O)cc2)NC(=O)[C@H](CO)NC(=O)[C@H](CO)NC(=O)[C@H](CCCNC(=N)N)NC(=O)[C@H](N)CO)cc1

SMILES: CCN(CC)C(=S)SCc1ccc(NC(=O)[C@H](CC(C)C)NC(=O)[C@H](CO)NC(=O)[C@H](Cc2ccc(O)cc2)NC(=O)[C@H](Cc2ccc(O)cc2)NC(=O)[C@H](CO)NC(=O)[C@H](CO)NC(=O)[C@@H](N)CCCNC(=N)N)cc1 (H-RSSYYSL-X1)
Drug metabolism [9]: Metabolite_Detected
remaining at 48 h [10]: 30%
Drug metabolism [3]: Metabolite_Notdetected
Drug metabolism [4]: Metabolite_Detected
Drug metabolism [5]: 100%
Drug metabolism [11]: Metabolite_Notdetected

pIC50 [12]: 6.10
SMILES: CCN(CC)C(=S)SCc1ccc(NC(=O)CC[C@H](N)C(=O)O)cc1
pIC50 [13]: 4.82
